Data set [1] is filed under the species Homo sapiens. Put plainly: Selectivity index, ratio of EC50 for human S1P3 receptor to EC50 for human S1P1 receptor.
Data set [2] has as its target Sphingosine 1-phosphate receptor 3 (Homo sapiens, UniProt Q99500). Kind of data set: Agonist activity at human S1P3 receptor expressed in CHOK1 cell membranes by [35S]GTPgammaS binding assay. The class given is functional, CHO-K1. A digest of the protocol:
(§1)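 Membranes of CHO-K1 cells transfected with human S1P1 or S1P3. Phosphorylated compounds tested. Buffer: 50 mM HEPES pH 7.5, 100 mM NaCl, 5 mM MgCl2, 0.05 mg/mL saponin, with GDP and DTT. Started with [35S]GTPγS plus membrane, 60 min at room temperature, then filter harvest and scintillation counting. Binding expressed as % of 20 µM Sph-1-P response, blank-corrected, n = 2.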
On the technique in general: Binding of GTPγS marks nucleotide exchange on a G protein.

Data set [3] has as its target Sphingosine 1-phosphate receptor 1 (Homo sapiens, UniProt P21453). Kind of data set: Agonist activity at human S1P1 receptor expressed in CHOK1 cell membranes by [35S]GTPgammaS binding assay. The class given is functional, CHO-K1. A digest of the protocol: as §1
The subject of data set [4] is Rattus norvegicus. Kind of data set: Immunosuppressive activity in Lewis rat injected with WKAH/Hkm rat spleen cells assessed as inhibition of host versus graft reaction by measuring popliteal lymph nodes weight dosed orally at 1 mg/kg once daily for 4 successive days starting on day of spleen cell injection. Format: functional. The following applies: route oral. A digest of the protocol:
(§2)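 Lewis rats received 1×10^7 WKAH/Hkm splenocytes intracutaneously into both hind footpads. Syngeneic controls received Lewis splenocytes. Compound suspended in 0.5% tragacanth, given orally at 5 mL/kg once daily for 4 days from the day of cell injection; 5 rats/group. Popliteal lymph node weight gain measured relative to allogeneic control. ID50 by least squares from at least three doses.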

Data set [5] in a line: Drug metabolism in rat plasma assessed as compound phosphorylation at 100 ug/ml at 37 degC after 3 hrs by HPLC method. Format: ADME, cell-free. As to conditions: read-out: Drug metabolism. A digest of the protocol:
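Rat whole blood, citrate-treated, spiked with compound from 100 µg/mL DMSO stock and held 3 h at 37 °C. Methanol quench, centrifugation twice at 4 °C, reversed-phase HPLC with CH3CN/0.1% TFA gradient. Phosphorylation given as ratio of HPLC peak areas of phosphate to remaining parent.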

Data set [6] can be described thus: AUC (0 to 48 hrs) in rat at 1 mg/kg, po. Format: ADME, organism-based. More on the design: time < 48 hr, dose 1 mg/kg, route oral. The following applies: plasma. A digest of the protocol:
(§3)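 Single oral dose of 1.0 mg/kg parent compound in rats, n = 2 or 3. Plasma levels measured for parent and its phosphate. Cmax, AUC0-48 and T1/2 derived from plasma concentration. Half-life of phosphate taken from plasma phosphate level after dosing at 1.0 mg/kg p.o., n = 2.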

Data set [7] can be described thus: Half life in rat at 1 mg/kg, po. More on the design: dose 1 mg/kg, route oral. The following applies: in vivo. The class given is ADME, organism-based. Put shortly:
as §3

A short description of data set [8]: Metabolic stability in rat hepatic microsomes assessed as parent compound remaining after 30 mins at 37 degC. The following applies: liver microsomes. The class given is ADME, microsome. Put shortly: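 Compound incubated with rat hepatic microsomes for 30 min at 37 °C; percentage of compound remaining reported.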
Data set [9] has as its system Rattus norvegicus. Put plainly: Drug level in Wistar Imamichi rat at 1 to 30 mg/kg, po. Format: ADME, organism-based. Also on record: dose 1-30 mg/kg, route oral. As to conditions: in vivo; call rule not given here.
Data set [10] is described as follows: Cmax in rat at 1 mg/kg, po. More on the design: dose 1 mg/kg, route oral. The class given is ADME, organism-based. As to conditions: in vivo. A digest of the protocol:
as §3

For data set [11], the system named is Rattus norvegicus. Kind of data set: Immunosuppressive activity in Lewis rat injected with WKAH/Hkm rat spleen cells assessed as inhibition of host versus graft reaction by measuring popliteal lymph nodes weight dosed orally at 5 mL/kg once daily for 4 successive days starting on day of spleen cell injection. Format: functional. As to conditions: po, read-out: ID50 (the source's name). Put shortly:
as §2

For data set [12], the system named is Rattus norvegicus. Put plainly: Induction of lymphopenia in Lewis rat assessed as reduction in lymphocyte numbers at 0.1 mg/kg, po after 4 hrs by automatic hemacytometry relative to untreated control. Format: functional. Also on record: scale not given: the % may be the effect or the level left. A digest of the protocol: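 Male Lewis rats, 5 weeks old, 5 per group, given saline vehicle or 0.1 mg/kg compound orally. EDTA blood drawn before and 4 h after dosing. Lymphocytes counted by automatic hemacytometer; untreated rats also counted.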

Data set [13] in a line: Half life in Lewis rat at 1 mg/kg, po. The following applies: in vivo. Also on record: dose 1 mg/kg, route oral. Format: ADME, organism-based. Put shortly:
as §3

Data on 15 compounds can be found in ChEMBL document CHEMBL3351694, “Synthesis and SAR studies of benzyl ether derivatives as potent orally active S1P₁ agonists” (Bioorg Med Chem, 2014).

Chain of Sphingosine 1-phosphate receptor 1 (P21453 whole entry): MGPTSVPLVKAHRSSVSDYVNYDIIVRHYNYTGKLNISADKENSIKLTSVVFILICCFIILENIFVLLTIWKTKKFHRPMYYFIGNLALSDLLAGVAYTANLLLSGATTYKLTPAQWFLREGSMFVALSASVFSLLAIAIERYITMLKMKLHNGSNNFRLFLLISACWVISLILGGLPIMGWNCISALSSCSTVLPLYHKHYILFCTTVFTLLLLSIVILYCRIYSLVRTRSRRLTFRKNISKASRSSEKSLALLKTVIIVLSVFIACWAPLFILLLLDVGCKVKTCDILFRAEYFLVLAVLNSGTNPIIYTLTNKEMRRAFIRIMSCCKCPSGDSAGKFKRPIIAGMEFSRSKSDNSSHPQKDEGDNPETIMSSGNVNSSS
Chain of Sphingosine 1-phosphate receptor 3 (Q99500 whole entry): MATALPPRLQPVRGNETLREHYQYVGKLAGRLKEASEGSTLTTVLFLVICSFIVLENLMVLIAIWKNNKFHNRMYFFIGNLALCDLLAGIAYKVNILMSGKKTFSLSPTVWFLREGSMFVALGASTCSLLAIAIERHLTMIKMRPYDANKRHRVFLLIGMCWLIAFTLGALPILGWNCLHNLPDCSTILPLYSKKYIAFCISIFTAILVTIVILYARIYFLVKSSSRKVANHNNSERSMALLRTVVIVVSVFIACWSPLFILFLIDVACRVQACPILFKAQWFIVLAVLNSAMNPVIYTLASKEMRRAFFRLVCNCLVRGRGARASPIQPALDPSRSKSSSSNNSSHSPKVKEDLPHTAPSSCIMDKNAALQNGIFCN

With `Cc1ccc(CCCC(=O)c2ccc(COC[C@@](C)(N)COP(=O)(O)O)cc2C)cc1`, the Ratio EC50 in data set [1] is more than 1050. Moreover, the EC50 in data set [2] was more than 20000 nM; in data set [3], 19 nM.
With `Cc1ccc(CCCC(=O)c2cc(C)c(COC[C@@](C)(N)CO)cc2C)cc1`, the inhibition in vivo at 1 mg/kg in data set [4] was determined as 11%. In addition, the metabolised at 3 h, 100 ug/ml in data set [5] was found to be 6%.
With `Cc1ccc(CCCC(=O)c2ccc(COC[C@@](C)(N)CO)c(C)c2)cc1.Cl`, the AUC(0-t) at 48 h in data set [6] worked out at 200 ng·h/mL. The half-life in data set [7] came out at 246 min. Besides, the amount remaining at 0.5 h in data set [8] is 36%. Besides, in data set [9], the Drug uptake result is “Dose-dependent effect”. The compound also displayed a Cmax in data set [10] of 34 ng/mL. Also, the metabolised at 3 h, 100 ug/ml in data set [5] amounted to 38.4%. Further, the ED50 in data set [11] came out at 0.43 mg/kg.
As to `CCc1cc(C(=O)CCCc2ccc(C)cc2)ccc1COC[C@@](C)(N)CO`, in [4], the inhibition in vivo at 1 mg/kg was 10%. Besides, the metabolised at 3 h, 100 ug/ml in [5] amounted to 13.9%.
`Cc1ccc(CCCC(=O)c2cc(C)c(COC[C@@](C)(N)COP(=O)(O)O)cc2C)cc1`: the Ratio EC50 in [1] is more than 3080. For the same compound, the EC50 in data set [2] is more than 20000 nM; in data set [3], 6.5 nM.
Regarding `Cc1ccc(CCCC(=O)c2ccc(COC[C@@](C)(N)CO)cc2)cc1.Cl`, the exposure AUC(0-t) at 48 h in data set [6] amounted to 120 ng·h/mL. Also, the figures for the half-life in data set [7] and in data set [13] were 342 min and 468 min, respectively. Further, the share remaining at 0.5 h in data set [8] came out at 51%. For the same compound, the Cmax in data set [10] turned out to be 13 ng/mL. Besides, the Activity in data set [12] was 39.5%. For the same compound, the metabolised at 3 h, 100 ug/ml in data set [5] was found to be 39.5%. The ED50 in [11] came to 0.27 mg/kg.
For `Cc1ccc(CCCC(=O)c2ccc(COC[C@@](C)(N)COP(=O)(O)O)c(C)c2)cc1`, in data set [1], the Ratio EC50 came out at 60. For the same compound, the AUC(0-t) at 48 h in data set [6] turned out to be 806 ng·h/mL. Moreover, the EC50 in data set [2] is 180 nM; in data set [3], 3 nM. In [7], this compound gave a half-life of 258 min. For the same compound, the fraction remaining at 0.5 h in [8] stood at 92%. In data set [10], this compound showed a Cmax of 104 ng/mL.
For `CCCCCCCCc1ccc(CCC(N)(CO)CO)cc1` [FINGOLIMOD], in data set [8], the share remaining at 0.5 h turned out to be 97%. For the same compound, in [12], the Activity is 21%. Further, the half-life in data set [13] is 1920 min. Further, the ED50 in data set [11] amounted to 0.33 mg/kg.
As for `Cc1ccc(CCCC(=O)c2cc(C)c(COC[C@@](C)(N)COP(=O)(O)O)c(C)c2)cc1`, the Ratio EC50 in [1] was 155. For the same compound, the EC50 in data set [2] was 340 nM; in data set [3], 2.2 nM.
For `Cc1ccc(CCCC(=O)c2ccc(COC[C@@](C)(N)COP(=O)(O)O)cc2)cc1`, the Ratio EC50 in data set [1] was 29. The compound further displayed an AUC(0-t) at 48 h in data set [6] of 799 ng·h/mL. For the same compound, the EC50 in data set [2] worked out at 200 nM; in [3], 7 nM. Moreover, in data set [7], the half-life was 468 min. For the same compound, the share remaining at 0.5 h in data set [8] was found to be 92%. Besides, the concentration in [10] peaked (Cmax) at 72 ng/mL.
Consider `CCc1cc(C(=O)CCCc2ccc(C)cc2)ccc1COC[C@@](C)(N)COP(=O)(O)O`, for which the Ratio EC50 in data set [1] came out at 5220. In addition, the EC50 in [2] is 12000 nM; in data set [3], 2.3 nM.
The matching figures for `Cc1ccc(CCCC(=O)c2ccc(COC[C@@](C)(N)COP(=O)(O)O)c(F)c2)cc1`: 21, 60 nM and 2.8 nM.
`Cc1ccc(CCCC(=O)c2ccc(COC[C@@](C)(N)CO)c(Cl)c2)cc1.Cl`: the AUC(0-t) at 48 h in data set [6] is 144 ng·h/mL. In [7], this compound gave a half-life of 276 min. In data set [8], the fraction remaining at 0.5 h amounted to 38%. The Drug uptake result in data set [9] is “Dose-dependent effect”. This compound also gave a Cmax in data set [10] of 18 ng/mL. In addition, the metabolised at 3 h, 100 ug/ml in [5] amounted to 83.8%. The ED50 in [11] turned out to be 0.39 mg/kg.
For the compound `Cc1ccc(CCCC(=O)c2ccc(COC[C@@](C)(N)COP(=O)(O)O)c(Cl)c2)cc1`, in data set [1], the Ratio EC50 was 55. The compound further returned an AUC(0-t) at 48 h in [6] of 658 ng·h/mL. The values for the EC50 in [2] and in [3] were 220 nM and 4 nM, respectively. This compound also had a half-life in data set [7] of 276 min. Further, in data set [8], the fraction remaining at 0.5 h is 86%. In data set [10], this compound returned a Cmax of 97 ng/mL.
For the compound `CCCCCCCCc1ccc(CC[C@](N)(CO)COP(=O)(O)O)cc1` [FTY720-P], in [8], the share remaining at 0.5 h was more than 100%.

By EC50 is commonly meant the concentration giving half of the maximal effect. A word on the inhibition in vivo: it is the drop in the measured response relative to a control, in per cent. A word on the AUC(0-t): it is the area under the concentration-time curve up to a stated or last time point. In general, half-life refers to how long it takes for the measured level to halve. For orientation: share remaining means what is left of the initial amount, in per cent. By Cmax is commonly meant the peak of the concentration-time curve.
